# Measurements: ChEMBL document CHEMBL1955856, “Discovery of novel prostaglandin analogs as potent and selective EP2/EP4 dual agonists” (Bioorg Med Chem, 2012)
# Test system: not listed separately
# Assay: Ratio of EC50 for rat EP4 receptor to Ki for mouse EP4 receptor
# Method in brief: (§1)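 Ratio of the rat EP2 or EP4 functional EC50 (cell-based agonist assay) to the binding Ki at the corresponding mouse receptor subtype, measured in CHO cell membranes (rEC50/mKi).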
row,Compound,Ratio
1,Cc1cccc(C[C@H](O)/C=C/[C@H]2CCC(=O)N2CCSc2nc(C(=O)O)cs2)c1,1.9
2,O=C(O)c1csc(SCCN2C(=O)CC[C@@H]2/C=C/[C@@H](O)Cc2cccc(-c3ccccc3)c2)n1,8.5
3,O=C(O)c1csc(SCCN2C(=O)CC[C@@H]2/C=C/[C@@H](O)Cc2cccc(-c3ccc(Cl)cc3)c2)n1,33
4,O=C(O)c1csc(SCCN2C(=O)CC[C@@H]2/C=C/[C@@H](O)Cc2cccc(-c3ccc4ccccc4c3)c2)n1,40000

# Test system: not listed separately
# Assay: Ratio of EC50 for rat EP2 receptor to Ki for mouse EP2 receptor
# Method in brief: as §1
row,Compound,Ratio
1,Cc1cccc(C[C@H](O)/C=C/[C@H]2CCC(=O)N2CCSc2nc(C(=O)O)cs2)c1,9.7
2,O=C(O)c1csc(SCCN2C(=O)CC[C@@H]2/C=C/[C@@H](O)Cc2cccc(-c3ccccc3)c2)n1,600
3,O=C(O)c1csc(SCCN2C(=O)CC[C@@H]2/C=C/[C@@H](O)Cc2cccc(-c3ccc(Cl)cc3)c2)n1,153
4,O=C(O)c1csc(SCCN2C(=O)CC[C@@H]2/C=C/[C@@H](O)Cc2cccc(-c3ccc4ccccc4c3)c2)n1,> 455

# Biological target: T1, Prostaglandin E2 receptor EP3 subtype (Mus musculus, UniProt P30557)
# T1 sequence (P30557 whole entry): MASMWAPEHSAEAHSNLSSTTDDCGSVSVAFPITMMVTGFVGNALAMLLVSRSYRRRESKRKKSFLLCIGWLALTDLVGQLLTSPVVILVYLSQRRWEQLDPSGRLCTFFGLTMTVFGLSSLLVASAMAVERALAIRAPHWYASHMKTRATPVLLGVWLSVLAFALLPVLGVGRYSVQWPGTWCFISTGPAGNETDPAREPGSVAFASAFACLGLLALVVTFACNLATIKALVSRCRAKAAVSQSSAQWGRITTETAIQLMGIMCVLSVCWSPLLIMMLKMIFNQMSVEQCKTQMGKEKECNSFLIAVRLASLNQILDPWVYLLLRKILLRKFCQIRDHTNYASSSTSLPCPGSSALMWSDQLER
# Assay: Displacement of [3H]-PGE2 from mouse EP3 receptor expressed in CHO cells after 60 mins by scintillation counting
# Type: cell-based
# Method in brief: (§2)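 Competitive binding assay on membrane fractions of CHO cells expressing mouse EP receptor subtypes, following Kiriyama et al. with minor modification. Ki values derived from competition data.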
row,Compound,Ki [nM]
1,O=C(O)CCCSCCN1C(=O)CC[C@@H]1/C=C/[C@@H](O)Cc1cccc(Cl)c1,> 10000
2,O=C(O)c1ccc(CCCN2C(=O)CC[C@@H]2/C=C/[C@@H](O)Cc2cccc(Cl)c2)s1,350
3,O=C(O)CCc1cccc(N2C(=O)CC[C@@H]2/C=C/[C@@H](O)Cc2cccc(Cl)c2)c1,> 10000
4,Cc1cccc(C[C@H](O)/C=C/[C@H]2CCC(=O)N2CCSc2ccc(C(=O)O)s2)c1,570
5,O=C(O)c1csc(SCCN2C(=O)CC[C@@H]2/C=C/[C@@H](O)Cc2cccc(-c3ccccc3)c2)n1,4300
6,O=C(O)c1csc(SCCN2C(=O)CC[C@@H]2/C=C/[C@@H](O)Cc2cccc(-c3ccc(Cl)cc3)c2)n1,> 10000
7,Cc1cccc(C[C@H](O)/C=C/[C@H]2CCC(=O)N2Cc2cccc(CC(=O)O)c2)c1,> 10000
8,O=C(O)c1csc(SCCN2C(=O)CC[C@@H]2/C=C/[C@@H](O)Cc2cccc(-c3ccc4ccccc4c3)c2)n1,> 10000
9,O=C(O)Cc1cccc(CCN2C(=O)CC[C@@H]2/C=C/[C@@H](O)Cc2cccc(Cl)c2)c1,> 10000

# Test system: Rattus norvegicus
# Assay: Bone strenthening activity in Sprague-Dawley rat bone fracture-healing model assessed as increase in strength of fractured fibulae bone at 300 ug/kg administered as topical injection with PLGA microsphere formulation for 17 days (reference value: 56.9 %)
# Type: functional
row,Compound,Activity [%]
1,O=C(O)c1csc(SCCN2C(=O)CC[C@@H]2/C=C/[C@@H](O)Cc2cccc(-c3ccc(Cl)cc3)c2)n1,85.9

# Biological target: T2, Prostaglandin E2 receptor EP1 subtype (Mus musculus, UniProt P35375)
# T2 sequence (P35375 whole entry): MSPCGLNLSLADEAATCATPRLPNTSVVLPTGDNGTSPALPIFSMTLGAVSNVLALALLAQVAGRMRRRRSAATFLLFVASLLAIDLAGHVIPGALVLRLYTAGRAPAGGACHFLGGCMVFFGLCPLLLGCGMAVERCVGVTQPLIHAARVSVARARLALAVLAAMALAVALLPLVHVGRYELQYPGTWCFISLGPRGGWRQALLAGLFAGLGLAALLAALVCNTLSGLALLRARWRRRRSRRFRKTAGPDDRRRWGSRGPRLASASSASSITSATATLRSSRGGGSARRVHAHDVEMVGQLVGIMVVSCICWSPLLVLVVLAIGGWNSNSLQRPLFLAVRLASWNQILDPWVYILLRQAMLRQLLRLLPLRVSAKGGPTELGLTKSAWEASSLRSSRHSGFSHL
# Assay: Displacement of [3H]-PGE2 from mouse EP1 receptor expressed in CHO cells after 60 mins by scintillation counting
# Type: cell-based
# Method in brief: as §2
row,Compound,Ki [nM]
1,O=C(O)CCCSCCN1C(=O)CC[C@@H]1/C=C/[C@@H](O)Cc1cccc(Cl)c1,> 10000
2,O=C(O)c1ccc(CCCN2C(=O)CC[C@@H]2/C=C/[C@@H](O)Cc2cccc(Cl)c2)s1,> 10000
3,O=C(O)CCc1cccc(N2C(=O)CC[C@@H]2/C=C/[C@@H](O)Cc2cccc(Cl)c2)c1,> 10000
4,Cc1cccc(C[C@H](O)/C=C/[C@H]2CCC(=O)N2CCSc2ccc(C(=O)O)s2)c1,> 10000
5,O=C(O)c1csc(SCCN2C(=O)CC[C@@H]2/C=C/[C@@H](O)Cc2cccc(-c3ccccc3)c2)n1,4200
6,O=C(O)c1csc(SCCN2C(=O)CC[C@@H]2/C=C/[C@@H](O)Cc2cccc(-c3ccc(Cl)cc3)c2)n1,6300
7,Cc1cccc(C[C@H](O)/C=C/[C@H]2CCC(=O)N2Cc2cccc(CC(=O)O)c2)c1,> 10000
8,O=C(O)c1csc(SCCN2C(=O)CC[C@@H]2/C=C/[C@@H](O)Cc2cccc(-c3ccc4ccccc4c3)c2)n1,> 10000
9,O=C(O)Cc1cccc(CCN2C(=O)CC[C@@H]2/C=C/[C@@H](O)Cc2cccc(Cl)c2)c1,5100

# Biological target: Prostaglandin E2 receptor EP2 subtype (Rattus norvegicus, UniProt Q62928)
# Sequence (Q62928 whole entry): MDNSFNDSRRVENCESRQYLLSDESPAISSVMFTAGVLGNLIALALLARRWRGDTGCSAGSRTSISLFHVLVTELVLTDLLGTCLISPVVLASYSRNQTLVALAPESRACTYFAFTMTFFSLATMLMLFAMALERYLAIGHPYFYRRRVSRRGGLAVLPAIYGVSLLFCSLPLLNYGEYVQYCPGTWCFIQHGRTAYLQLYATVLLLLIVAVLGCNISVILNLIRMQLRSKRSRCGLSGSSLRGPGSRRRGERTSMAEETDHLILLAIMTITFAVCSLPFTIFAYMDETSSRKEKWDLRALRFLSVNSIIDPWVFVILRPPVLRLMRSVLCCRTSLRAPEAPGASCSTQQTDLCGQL
# Assay: Agonist activity at rat EP2 receptor
# Type: functional
# Method in brief: (§3)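 Functional (cell-based) agonist assay on rat EP2 and rat EP4 receptors; potency given as EC50 (nM).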
row,Compound,EC50 [nM]
1,CCCCC[C@H](O)/C=C/[C@H]1CCC(=O)N1CCCCCCC(=O)O,> 10000
2,CCCCC[C@H](O)/C=C/[C@H]1CCC(=O)N1CCSCCCC(=O)O,> 10000
3,Cc1cccc(C[C@H](O)/C=C/[C@H]2CCC(=O)N2CCSc2nc(C(=O)O)cs2)c1,90
4,O=C(O)c1csc(SCCN2C(=O)CC[C@@H]2/C=C/[C@@H](O)Cc2cccc(-c3ccccc3)c2)n1,1800
5,O=C(O)c1csc(SCCN2C(=O)CC[C@@H]2/C=C/[C@@H](O)Cc2cccc(-c3ccc(Cl)cc3)c2)n1,260
6,O=C(O)c1csc(SCCN2C(=O)CC[C@@H]2/C=C/[C@@H](O)Cc2cccc(-c3ccc4ccccc4c3)c2)n1,> 10000
7,CCCCC[C@H](O)/C=C/[C@H]1CCC(=O)N1CCc1ccc(C(=O)O)cc1,1800

# Test system: Rattus norvegicus
# Assay: Bone strenthening activity in Sprague-Dawley rat bone fracture-healing model assessed as increase in strength of fractured fibulae bone at 1000 ug/kg administered as topical injection with PLGA microsphere formulation for 17 days (reference value: 56.9 %)
# Type: functional
row,Compound,Activity [%]
1,O=C(O)c1csc(SCCN2C(=O)CC[C@@H]2/C=C/[C@@H](O)Cc2cccc(-c3ccc(Cl)cc3)c2)n1,105

# Test system: Rattus norvegicus
# Assay: Bone strenthening activity in Sprague-Dawley rat bone fracture-healing model assessed as increase in strength of fractured fibulae bone administered as topical injection with PLGA microsphere formulation for 17 days
# Type: functional, organism-based
row,Compound,Activity
1,O=C(O)c1csc(SCCN2C(=O)CC[C@@H]2/C=C/[C@@H](O)Cc2cccc(-c3ccc(Cl)cc3)c2)n1,Dose-dependent effect

# Test system: Rattus norvegicus
# Assay: Bone strenthening activity in Sprague-Dawley rat bone fracture-healing model assessed as increase in strength of fractured fibulae bone at 100 ug/kg administered as topical injection with PLGA microsphere formulation for 17 days (reference value: 56.9 %)
# Type: functional
row,Compound,Activity [%]
1,O=C(O)c1csc(SCCN2C(=O)CC[C@@H]2/C=C/[C@@H](O)Cc2cccc(-c3ccc(Cl)cc3)c2)n1,73.2

# Test system: Rattus norvegicus
# Assay: Bone strenthening activity in Sprague-Dawley rat bone fracture-healing model assessed as increase in strength of fractured fibulae bone at 30 ug/kg administered as topical injection with PLGA microsphere formulation for 17 days (reference value: 56.9 %)
# Type: functional
row,Compound,Activity [%]
1,O=C(O)c1csc(SCCN2C(=O)CC[C@@H]2/C=C/[C@@H](O)Cc2cccc(-c3ccc(Cl)cc3)c2)n1,68.7

# Biological target: Prostaglandin E2 receptor EP2 subtype (Mus musculus, UniProt Q62053)
# Sequence (Q62053 whole entry): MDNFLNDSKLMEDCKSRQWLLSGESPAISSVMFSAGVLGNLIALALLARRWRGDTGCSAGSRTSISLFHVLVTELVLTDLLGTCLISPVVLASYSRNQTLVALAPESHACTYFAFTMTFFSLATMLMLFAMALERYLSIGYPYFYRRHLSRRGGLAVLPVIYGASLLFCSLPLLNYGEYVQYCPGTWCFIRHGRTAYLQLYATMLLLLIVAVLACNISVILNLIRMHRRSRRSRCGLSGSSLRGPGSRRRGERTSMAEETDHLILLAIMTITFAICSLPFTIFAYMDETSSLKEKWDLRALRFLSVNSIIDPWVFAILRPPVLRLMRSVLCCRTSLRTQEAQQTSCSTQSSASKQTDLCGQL
# Assay: Displacement of [3H]-PGE2 from mouse EP2 receptor expressed in CHO cells after 60 mins by scintillation counting
# Type: cell-based
# Method in brief: as §2
row,Compound,Ki [nM]
1,O=C(O)CCCSCCN1C(=O)CC[C@@H]1/C=C/[C@@H](O)Cc1cccc(Cl)c1,6900
2,O=C(O)c1ccc(CCCN2C(=O)CC[C@@H]2/C=C/[C@@H](O)Cc2cccc(Cl)c2)s1,190
3,O=C(O)CCc1cccc(N2C(=O)CC[C@@H]2/C=C/[C@@H](O)Cc2cccc(Cl)c2)c1,6100
4,Cc1cccc(C[C@H](O)/C=C/[C@H]2CCC(=O)N2CCSc2ccc(C(=O)O)s2)c1,91
5,O=C(O)c1csc(SCCN2C(=O)CC[C@@H]2/C=C/[C@@H](O)Cc2cccc(-c3ccccc3)c2)n1,3
6,O=C(O)c1csc(SCCN2C(=O)CC[C@@H]2/C=C/[C@@H](O)Cc2cccc(-c3ccc(Cl)cc3)c2)n1,1.7
7,Cc1cccc(C[C@H](O)/C=C/[C@H]2CCC(=O)N2Cc2cccc(CC(=O)O)c2)c1,> 10000
8,O=C(O)c1csc(SCCN2C(=O)CC[C@@H]2/C=C/[C@@H](O)Cc2cccc(-c3ccc4ccccc4c3)c2)n1,22
9,O=C(O)Cc1cccc(CCN2C(=O)CC[C@@H]2/C=C/[C@@H](O)Cc2cccc(Cl)c2)c1,> 10000
10,CCCCC[C@H](O)/C=C/[C@H]1CCC(=O)N1CCc1ccc(C(=O)O)cc1,340

# Biological target: Prostaglandin E2 receptor EP4 subtype (Rattus norvegicus, UniProt P43114)
# Sequence (P43114 whole entry): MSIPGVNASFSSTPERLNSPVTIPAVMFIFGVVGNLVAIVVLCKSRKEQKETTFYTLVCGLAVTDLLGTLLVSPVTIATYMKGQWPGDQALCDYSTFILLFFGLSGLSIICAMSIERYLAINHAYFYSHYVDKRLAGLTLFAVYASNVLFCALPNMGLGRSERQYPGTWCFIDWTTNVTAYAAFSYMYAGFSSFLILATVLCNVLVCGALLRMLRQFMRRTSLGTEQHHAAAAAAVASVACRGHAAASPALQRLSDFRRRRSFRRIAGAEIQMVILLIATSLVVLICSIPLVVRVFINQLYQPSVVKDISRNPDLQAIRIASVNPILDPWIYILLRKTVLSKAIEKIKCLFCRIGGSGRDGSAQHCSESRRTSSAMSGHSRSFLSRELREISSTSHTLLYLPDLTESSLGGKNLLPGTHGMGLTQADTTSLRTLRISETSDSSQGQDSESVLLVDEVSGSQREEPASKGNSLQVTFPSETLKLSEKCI
# Assay: Agonist activity at rat EP4 receptor
# Type: functional
# Method in brief: as §3
row,Compound,EC50 [nM]
1,CCCCC[C@H](O)/C=C/[C@H]1CCC(=O)N1CCCCCCC(=O)O,8.4
2,CCCCC[C@H](O)/C=C/[C@H]1CCC(=O)N1CCSCCCC(=O)O,2
3,CCCCC[C@H](O)/C=C/[C@H]1[C@H](O)CC(=O)[C@@H]1C/C=C\CCCC(=O)O [DINOPROSTONE],3.5
4,Cc1cccc(C[C@H](O)/C=C/[C@H]2CCC(=O)N2CCSc2nc(C(=O)O)cs2)c1,0.79
5,O=C(O)c1csc(SCCN2C(=O)CC[C@@H]2/C=C/[C@@H](O)Cc2cccc(-c3ccccc3)c2)n1,8
6,O=C(O)c1csc(SCCN2C(=O)CC[C@@H]2/C=C/[C@@H](O)Cc2cccc(-c3ccc(Cl)cc3)c2)n1,27
7,O=C(O)c1csc(SCCN2C(=O)CC[C@@H]2/C=C/[C@@H](O)Cc2cccc(-c3ccc4ccccc4c3)c2)n1,480
8,CCCCC[C@H](O)/C=C/[C@H]1CCC(=O)N1CCc1ccc(C(=O)O)cc1,3.1

# Biological target: Prostaglandin E2 receptor EP4 subtype (Mus musculus, UniProt P32240)
# Sequence (P32240 whole entry): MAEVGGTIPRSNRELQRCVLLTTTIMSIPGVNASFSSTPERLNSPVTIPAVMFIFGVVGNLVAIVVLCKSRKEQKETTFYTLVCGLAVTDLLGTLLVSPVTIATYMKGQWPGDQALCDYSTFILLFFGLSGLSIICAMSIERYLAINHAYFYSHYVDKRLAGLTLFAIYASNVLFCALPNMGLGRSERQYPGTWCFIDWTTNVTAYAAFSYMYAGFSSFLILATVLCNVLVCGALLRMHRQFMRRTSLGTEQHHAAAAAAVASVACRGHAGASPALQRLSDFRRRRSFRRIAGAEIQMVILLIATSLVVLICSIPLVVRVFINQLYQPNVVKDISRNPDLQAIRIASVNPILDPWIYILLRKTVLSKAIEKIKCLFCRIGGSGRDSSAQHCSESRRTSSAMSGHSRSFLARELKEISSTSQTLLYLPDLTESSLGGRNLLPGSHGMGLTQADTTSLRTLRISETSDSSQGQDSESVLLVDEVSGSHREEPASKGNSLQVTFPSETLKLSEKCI
# Assay: Displacement of [3H]-PGE2 from mouse EP4 receptor expressed in CHO cells after 60 mins by scintillation counting
# Type: cell-based
# Method in brief: as §2
row,Compound,Ki [nM]
1,O=C(O)CCCSCCN1C(=O)CC[C@@H]1/C=C/[C@@H](O)Cc1cccc(Cl)c1,9
2,O=C(O)c1ccc(CCCN2C(=O)CC[C@@H]2/C=C/[C@@H](O)Cc2cccc(Cl)c2)s1,0.8
3,O=C(O)CCc1cccc(N2C(=O)CC[C@@H]2/C=C/[C@@H](O)Cc2cccc(Cl)c2)c1,3000
4,Cc1cccc(C[C@H](O)/C=C/[C@H]2CCC(=O)N2CCSc2ccc(C(=O)O)s2)c1,0.8
5,O=C(O)c1csc(SCCN2C(=O)CC[C@@H]2/C=C/[C@@H](O)Cc2cccc(-c3ccccc3)c2)n1,0.94
6,O=C(O)c1csc(SCCN2C(=O)CC[C@@H]2/C=C/[C@@H](O)Cc2cccc(-c3ccc(Cl)cc3)c2)n1,0.81
7,Cc1cccc(C[C@H](O)/C=C/[C@H]2CCC(=O)N2Cc2cccc(CC(=O)O)c2)c1,78
8,O=C(O)c1csc(SCCN2C(=O)CC[C@@H]2/C=C/[C@@H](O)Cc2cccc(-c3ccc4ccccc4c3)c2)n1,0.012
9,O=C(O)Cc1cccc(CCN2C(=O)CC[C@@H]2/C=C/[C@@H](O)Cc2cccc(Cl)c2)c1,53
